According to ChEMBL document CHEMBL4038314, “Synthetic Modification within the "RPRL" Region of Apelin Peptides: Impact on Cardiovascular Activity and Stability to Neprilysin and Plasma Degradation” (J Med Chem, 2017):
Activity calls are given as the source filed them. The rule behind the calls is not given here. Starred links: 1 amine or outer side, 2 acyl side, 3 side chain; linkers in the order of their positions; H or OH if unused. Non-standard residues stand in square brackets, D forms with d. Residues, ends and D or L forms follow the SMILES beside them. Phe(4-Br) = N[C@@H](Cc1ccc(Br)cc1)C(=O)O; X1 = N=C(N)NCCCN(N[*:1])C(=O)[*:2]; pGlu = O=C1CC[C@@H](C(=O)O)N1; Nle = CCCC[C@H](N)C(=O)O; Aib = CC(C)(N)C(=O)O

Assays:
Mus musculus [1] = test: Cardiovascular activity in anesthetized mouse assessed as increase in heart rate at 1.4 uM/kg, iv relative to control; type: functional, organism-based
In short: (§1)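 Mice under 1.5% isoflurane, body temperature held at 36 °C on a heating pad. Aorta cannulated via the right carotid artery with a 1.2F PV loop catheter to record arterial pressure and heart rate continuously. Peptide given systemically through the right internal jugular vein.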

Neprilysin [2] = target: T1, Neprilysin (Homo sapiens, UniProt P08473); test: Inhibition of recombinant human NEP using pyr-1-apelin-13 as substrate assessed as peptide degradation at 1 mM preincubated for 10 mins followed by substrate addition measured after 72 hrs by LC-MS analysis; conditions: 1000 µM
T1 sequence (P08473 whole entry): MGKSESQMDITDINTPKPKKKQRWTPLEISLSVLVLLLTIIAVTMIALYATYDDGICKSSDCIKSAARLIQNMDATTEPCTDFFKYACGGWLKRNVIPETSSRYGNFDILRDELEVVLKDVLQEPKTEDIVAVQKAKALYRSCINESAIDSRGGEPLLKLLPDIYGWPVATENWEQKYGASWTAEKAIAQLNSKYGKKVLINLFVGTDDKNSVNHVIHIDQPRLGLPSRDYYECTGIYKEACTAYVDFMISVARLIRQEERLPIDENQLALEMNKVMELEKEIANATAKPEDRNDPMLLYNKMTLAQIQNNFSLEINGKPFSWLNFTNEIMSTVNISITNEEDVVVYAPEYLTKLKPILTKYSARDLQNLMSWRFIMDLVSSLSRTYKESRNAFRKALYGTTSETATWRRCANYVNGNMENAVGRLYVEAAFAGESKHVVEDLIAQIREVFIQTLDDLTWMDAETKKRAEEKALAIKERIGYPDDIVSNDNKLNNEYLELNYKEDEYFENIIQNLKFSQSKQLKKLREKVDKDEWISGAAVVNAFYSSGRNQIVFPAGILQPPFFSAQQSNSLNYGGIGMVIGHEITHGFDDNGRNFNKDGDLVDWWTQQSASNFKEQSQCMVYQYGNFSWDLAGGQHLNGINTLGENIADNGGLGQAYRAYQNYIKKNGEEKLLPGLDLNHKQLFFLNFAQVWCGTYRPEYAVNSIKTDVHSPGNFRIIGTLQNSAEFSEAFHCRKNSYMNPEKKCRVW
In short: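 Recombinant human NEP, 3.1 nM in Tris/NaCl/10 μM ZnCl2 buffer, pH 7.5, preincubated 10 min at 37 °C with 5 μL of 1 mM analogue stock (equimolar to substrate) plus dansyl-YVG standard. Then 5 μL of 1 mM pyr-1-apelin-13 added. Aliquots taken at 0, 1, 4, 24 and 72 h and analysed by LC−MS; duplicate per time point.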

Mus musculus [3] = test: Cardiovascular activity in anesthetized mouse assessed as decrease in blood pressure at 1.4 uM/kg, iv relative to control; type: functional, organism-based; in short: as §1
Neprilysin [4] = target: T1, Neprilysin; test: Drug degradation in human plasma assessed as NEP-mediated degradation by measuring amount of apelin remaining after 60 mins by RP-HPLC analysis; type: ADME; conditions: 1 h
In short: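 Human plasma (20 μL) prewarmed to 37 °C, then 5 μL of 400 μM peptide added and incubated for set times; done in triplicate. Quenched with 10% aqueous TFA, dansyl-YVG internal standard added, and peptides recovered on a C18 spin column with 40% acetonitrile/0.1% TFA. Analysed by C18 RP-HPLC; peptide/standard peak-area ratio compared with the 0 min ratio.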

Neprilysin [5] = target: T1, Neprilysin; test: Drug metabolism assessed as recombinant human NEP-medited peptide proteolysis at 1 mM up to 72 hrs by LC-MS analysis; type: ADME; conditions: 1000 µM
In short: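 Recombinant human NEP, 3.1 nM final in 100 mM Tris, 100 mM NaCl, 10 μM ZnCl2, pH 7.5, preincubated 10 min at 37 °C. Then 5 μL of 1 mM peptide stock and dansyl-YVG internal standard added; incubated at 37 °C for up to 72 h. Extracted-ion LC−MS ratio of parent to standard compared with 0 h and converted to percent cleaved.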

Heart [6] = test: Cardioprotective activity against Langendorff isolated mouse heart ischemia-reperfusion model assessed as improvement in LVDP at 1 uM administered for 10 mins during start of 40 mins reperfusion period post 30 mins ischemic induction; type: functional, tissue-based
In short: (§2)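 Mouse hearts (heparinized, isoflurane 1.5−2%) excised and Langendorff-perfused at constant 80 mmHg with modified Krebs−Henseleit buffer, 37 °C, 95% O2/5% CO2, pH 7.4. After 10 min baseline, 30 min global ischemia, then 40 min reperfusion. Peptide at 1 μM given for the first 10 min of reperfusion, with saline sham and native apelin-17 as controls. Left ventricular function recorded continuously.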

Heart [7] = test: Cardioprotective activity against Langendorff isolated mouse heart ischemia-reperfusion model assessed as maximum derivative change in systolic pressure over time at 1 uM administered for 10 mins during start of 40 mins reperfusion period post 30 mins ischemic induction; type: functional, tissue-based; in short: as §2
Mus musculus [8] = test: Cardiotoxicity in anesthetized mouse assessed as induction of tachycardia at 1.4 uM/kg, iv relative to control; type: toxicity, organism-based; conditions: in vivo, 1.4 µmol/kg; in short: as §1
Heart [9] = test: Cardioprotective activity against Langendorff isolated mouse heart ischemia-reperfusion model assessed as minimum derivative change in diastolic pressure over time at 1 uM administered for 10 mins during start of 40 mins reperfusion period post 30 mins ischemic induction; type: functional, tissue-based; in short: as §2
Heart [10] = test: Cardioprotective activity against Langendorff isolated mouse heart ischemia-reperfusion model assessed as improvement in RPP at 1 uM administered for 10 mins during start of 40 mins reperfusion period post 30 mins ischemic induction; type: functional, tissue-based; in short: as §2

inhibition (INH) (Neprilysin [2])	Drug degradation (Neprilysin [4])	Drug metabolism (Neprilysin [5])	SMILES	Activity (Mus musculus [1])	Activity (Mus musculus [3])	Activity (Heart [6])	Activity (Heart [7])	Activity (Mus musculus [8])	Activity (Heart [9])	Activity (Heart [10])
–	65%	Metabolite_Detected	CCCC[C@H](NC(=O)[C@@H]1CCCN1C(=O)CNC(=O)[C@H](CCCCN)NC(=O)[C@H](Cc1c[nH]cn1)NC(=O)[C@H](CO)NC(=O)[C@H](CC(C)C)NC(=O)[C@H](CCCNC(=N)N)NC(=O)[C@@H]1CCCN1C(=O)[C@H](CCCNC(=N)N)NC(=O)[C@@H]1CCC(=O)N1)C(=O)NC(C)(C)C(=O)N[C@@H](Cc1ccc(Br)cc1)C(=O)O	inactive	inactive	–	–	–	–	–
Not Active	94%	Metabolite_Notdetected	CCCC[C@H](NC(=O)[C@@H]1CCCN1C(=O)CNC(=O)[C@H](CCCCN)NC(=O)[C@H](Cc1c[nH]cn1)NC(=O)[C@H](CO)NC(=O)[C@H](CC(C)C)NC(=O)N(CCCNC(=N)N)NC(=O)[C@@H]1CCCN1C(=O)[C@H](CCCNC(=N)N)NC(=O)[C@H](CCC(N)=O)NC(=O)[C@H](CCCNC(=N)N)NC(=O)[C@H](CCCNC(=N)N)NC(=O)[C@H](Cc1ccccc1)NC(=O)[C@@H](N)CCCCN)C(=O)NC(C)(C)C(=O)N[C@@H](Cc1ccc(Br)cc1)C(=O)O (H-KFRRQRP[X1]LSHKGP[Nle][Aib][Phe(4-Br)]-OH)	–	Active	Active	Active	Toxic	Active	Active
Not Active	57%	Metabolite_Notdetected	CCCC[C@H](NC(=O)[C@@H]1CCCN1C(=O)CNC(=O)[C@H](CCCCN)NC(=O)[C@H](Cc1c[nH]cn1)NC(=O)[C@H](CO)NC(=O)[C@H](CC(C)C)NC(=O)N(CCCNC(=N)N)NC(=O)[C@@H]1CCCN1C(=O)[C@H](CCCNC(=N)N)NC(=O)[C@@H]1CCC(=O)N1)C(=O)NC(C)(C)C(=O)N[C@@H](Cc1ccc(Br)cc1)C(=O)O ([pGlu]RP[X1]LSHKGP[Nle][Aib][Phe(4-Br)]-OH)	Active	–	–	–	–	–	–

Continued, compound first:

SMILES	inhibition (INH) (Neprilysin [2])	Drug degradation (Neprilysin [4])	Drug metabolism (Neprilysin [5])	Activity (Mus musculus [1])	Activity (Mus musculus [3])	Activity (Heart [6])	Activity (Heart [7])	Activity (Mus musculus [8])	Activity (Heart [9])	Activity (Heart [10])
CCCC[C@H](NC(=O)[C@@H]1CCCN1C(=O)CNC(=O)[C@H](CCCCN)NC(=O)[C@H](Cc1c[nH]cn1)NC(=O)[C@H](CO)NC(=O)[C@H](CC(C)C)N(C)C(=O)[C@H](CCCNC(=N)N)NC(=O)[C@@H]1CCCN1C(=O)[C@H](CCCNC(=N)N)NC(=O)[C@@H]1CCC(=O)N1)C(=O)NC(C)(C)C(=O)N[C@@H](Cc1ccc(Br)cc1)C(=O)O	Not Active	59%	Metabolite_Notdetected	Active	inactive	–	–	–	–	–
CCCC[C@H](NC(=O)[C@@H]1CCCN1C(=O)CNC(=O)[C@H](CCCCN)NC(=O)[C@H](Cc1c[nH]cn1)NC(=O)[C@H](CO)NC(=O)[C@](C)(CC(C)C)NC(=O)[C@H](CCCNC(=N)N)NC(=O)[C@@H]1CCCN1C(=O)[C@H](CCCNC(=N)N)NC(=O)[C@@H]1CCC(=O)N1)C(=O)NC(C)(C)C(=O)N[C@@H](Cc1ccc(Br)cc1)C(=O)O	Not Active	38%	Metabolite_Notdetected	Active	–	–	–	–	–	–
